An excerpt weighted towards active compounds, which were near 5.6% of everything screened.
CHOP inh = blocks CHOP induction under ER stress | 220,000 compounds, 3.8% hits | CHO-K1 CHOP-promoter luciferase, tunicamycin-induced, 15-18 h | inhibition, % at 10 µM;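 active = compounds that reduced the stress-induced luciferase reporter signal by more than about 70% of percent inhibition, limit read from the data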;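 note: 0% = tunicamycin plus vehicle and 100% = wells without tunicamycin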
NR3A LBD binder = NR3A (human) ligand-binding domain modulation. NR3A LBD differential scanning fluorimetry, Tm shift; 0% = protein alone, 100% = glycine-bound protein. Tm shift relative to glycine control, % at 25 µM. 340,000 compounds, 2.5% hits;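 active = melting temperature shift of at least 10% of the positive control shift, at one fixed dose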
UPR CHOP act = apoptotic UPR (CHOP) activation; CHO-CHOP luciferase reporter, luminescence; percent of tunicamycin response over DMSO baseline; activation, % at 10 µM; AID 449763; 330,000 compounds, 0.34% hits;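 active = at 10 µM dose, activation of 40% or more, normalized to positive control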;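 note: 100% = tunicamycin at 10 µg/mL and 0% = DMSO alone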
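Dosing – one dose, 10 µM in 0.5% DMSO · System – CHO-CHOP cells, stable luciferase reporter of PERK-eIF2a-CHOP signalling · Input – 500 cells/well · Control set – tunicamycin 10 µg/mL final as positive, DMSO-only wells as negative · Timing – 6 h compound treatment, 37 °C · Measure – % activation vs tunicamycin · Technique – luminescence read with Steady-Glo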
MPTP block = inhibitors of mitochondrial permeability transition pore; isolated mouse mitochondria, Ca2+ swelling absorbance, 30 min; inhibition, % at 10 µM; 360,000 compounds, 1.4% hits;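 active = inhibition of 50% or more, scaled per plate between neutral and stimulator controls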;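 note: 0% = DMSO wells given calcium and 100% = 1 mM EGTA wells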
UPR XBP1 act = adaptive UPR (XBP1) activation; CHO-XBP1 luciferase reporter, IRE1-XBP1 UPR activation, luminescence; percent of tunicamycin response, DMSO as zero; activation, % at 20 µM; 330,000 compounds, 0.33% hits;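 active = versus positive control, 20 µM dose yields 30% or more activation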;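 note: 100% = tunicamycin at 10 µg/mL and 0% = DMSO only wells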
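Assay system: CHO-XBP1 luciferase reporter cells; Schedule: 6 h treatment, 37 °C; Detection: glow luminescence from Steady-Glo reagent; Benchmarks: high control tunicamycin 10 µg/mL final, low control DMSO vehicle only.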
aDG glyco act = alpha-DG glycosylation activation. Pro5-aDG cells, alpha-DG glycosylation AlphaScreen (IIH6); 0% Pro5, 100% B10-LARGE cell signal. activation, % at 10 µM. 360,000 compounds, 0.22% hits;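 active = activation of at least 8% versus controls, or a plate z-score of at least 8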;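 note: Pro5 are CHO cells carrying HIG-tagged alpha-DG that lacks glycosylation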
* = called active by the depositor; x = not tested or not shown.

SMILES | CHOP inh | NR3A LBD binder | UPR CHOP act | MPTP block | UPR XBP1 act | aDG glyco act
Cc1[nH]n(-c2ccccc2)c(=O)c1N=Nc1ccccc1 | 95* | 1 | 2 | 6 | -2 | 0
CC(=O)Nc1ccc(NC(=O)c2cc(-c3ccc(F)cc3C)n[nH]2)cc1 | x | x | x | -3 | x | 0
NC(Cc1ccc(Cl)cc1)c1csc(Nc2ccc(S(N)(=O)=O)cc2)n1 (centres undefined) | x | x | x | 2 | x | 0
COc1ccc(N2CC(C(=O)Nc3nc4ccc(S(C)(=O)=O)cc4s3)CC2=O)cc1 (centres undefined) | x | -1 | 2 | 1 | -4 | 0
O=C(Nc1ccccc1C(=O)N/N=C/c1ccc(F)cc1)c1ccccc1Br | 22 | 1 | 5 | -2 | -2 | 0
Cc1csc(NC(=O)CCC(=O)N(CC(=O)NC2CCCC2)Cc2ccccc2)n1 | x | -4 | 0 | 0 | 0 | 0
COC(=O)Cc1ccc(NC(=S)Nc2ccccn2)cc1 | 73* | -4 | 3 | -1 | -5 | 1
O=C(CNc1ccc2ccccc2c1)N/N=C/c1ccc(OC(=O)/C=C/c2ccco2)cc1 | 24 | 21* | 6 | 3 | 13 | 1
COc1ccc(NC(=O)c2cc(-c3ccc(C)c(C)c3O)n[nH]2)cc1Cl | x | 25* | 3 | 27 | 3 | 0
c1ccc(Cn2nnnc2C(c2cccs2)N2CCc3ccccc3C2)cc1 (centres undefined) | 76* | 16* | 2 | 1 | 2 | 0
O=C(N/N=C/c1ccc(OC(F)F)cc1OC(F)F)NC1CCCCC1 | 91* | -28 | 0 | 3 | -2 | 1
Cc1cccc(N2CCN(C(=O)COc3cccc4c3OC(C)(C)C4)CC2)c1C | 79* | 0 | 1 | 10 | 3 | 0
O=C1/C(=C\c2cccs2)N=C(c2cccs2)N1Nc1ccccc1 | 46 | -4 | 0 | 5 | -4 | 0
CSc1ccccc1NC(=O)C(=O)c1c[nH]c2ccccc12 | 19 | 21* | 3 | 18 | 3 | 0
CCn1c(CNc2cccc(Cl)c2)nnc1SCC(=O)OC1CCCCC1 | 72* | 2 | 1 | 0 | -1 | 0
Cc1ccccc1CSCC(=O)c1c(N)n(C)c(=O)n(C)c1=O | -10 | 11* | 2 | -1 | -2 | 0
CCc1ccc(-c2cc(C(=O)N/N=C/c3c[nH]c4ccccc34)[nH]n2)cc1 | 89* | 24* | 1 | -2 | 1 | 0
CCOC(=O)C1CCN(c2ncnc3c2cnn3-c2ccc(Cl)cc2)CC1 | 58 | 0 | 0 | -2 | -4 | 0
CCCCOC(=O)Nc1ccc(S(=O)(=O)Nc2cc(C)nc(C)n2)cc1 | 18 | 0 | 1 | -1 | -1 | 0
Cc1ccc([C@@H]2CC(=O)[C@@H]3CN(S(=O)(=O)c4ccc(C)cc4)[C@H](c4ccc(Cl)cc4)C[C@@H]3N2S(=O)(=O)c2ccc(C)cc2)cc1 | x | x | x | 0 | x | 0
CCN(CC(=O)Nc1ccc(NC(C)=O)cc1)C(=O)/C=C/c1cn(-c2ccccc2)nc1-c1ccc(C)cc1 | x | 10* | 3 | 0 | 3 | 0
CC1=CC2=NC(=O)/C(=C\c3ccc(-c4cccc(Cl)c4)o3)C(=N)N2O1 | 107* | 22* | 1 | -6 | 0 | 0
CC(C)c1ccc(-c2c(NCCc3ccccc3)c(=O)c2=O)cc1 | x | 4 | 0 | 2 | -2 | 0
COc1cc(C(=O)NN2C(=O)NC3(CCC(C)CC3)C2=O)ccc1OC(F)F (centres undefined) | x | 1 | 1 | 1 | 0 | 0
CCCOc1ncnc2c1[nH]c1ccccc12 | 72* | 2 | 2 | 26 | 4 | 2
SMILES | CHOP inh | NR3A LBD binder | UPR CHOP act | MPTP block | UPR XBP1 act | aDG glyco act
CC(C)[C@H](NC(=O)c1ccco1)C(=O)OCC(=O)c1ccc2c(c1)NC(=O)CO2 | 4 | 11* | -2 | 4 | -2 | 0
CCC(C(=O)OC)n1c(-c2ccccc2)nc2ccccc2c1=O (centres undefined) | 71* | -1 | -1 | -1 | -1 | 0
Cn1c(O)c(N=NC(=S)Nc2ccccc2F)c2cc(S(=O)(=O)N3CCOCC3)ccc21 | -110 | -6 | x | 0 | x | -1
COc1cc2c(cc1NC(=O)Nc1ccc(F)cc1)oc1ccccc12 | 26 | 186* | 5 | 36 | 3 | 0
CCN1C(=O)C2CCCCN2c2ccc(C(=O)NCCOC)cc21 (centres undefined) | x | 0 | 1 | -2 | -2 | 0
Cc1csc(C(C)N(C)C(=O)c2ccc(OC3CCN(Cc4ccccn4)CC3)cc2)n1 (centres undefined) | x | 2 | -1 | 0 | -5 | 1
O=C(/C=C/c1ccccc1[N+](=O)[O-])NCCc1ccc(F)cc1 | 2 | 1 | -1 | 3 | 1 | 0
CCCCn1c(N)c(N(Cc2ccccc2OC)C(=O)CN2C(=O)NC(C)(c3ccccc3)C2=O)c(=O)[nH]c1=O (centres undefined) | x | -1 | 0 | -3 | 0 | 0
Cc1cc(-n2c(C)cc(C(=O)CN3C(=O)C(=O)N(C)C3=O)c2C)no1 | x | 1 | 0 | -1 | -3 | 0
Cc1c(NC(=O)CN2C(=O)NC3(CCC(C)CC3)C2=O)c(=O)n(-c2ccccc2)n1C (centres undefined) | -2 | 1 | 2 | -3 | -3 | 1
COc1cccc(NC(=O)c2cccc(Cl)c2)c1 | x | 28* | 6 | 0 | 2 | 0
NS(=O)(=O)c1ccc(NC(=O)/C=C/c2ccc(S(=O)(=O)NCc3ccco3)cc2)cc1 | x | 38* | 2 | -1 | 2 | 0
O=C(O)c1cccc(N/N=C(\N=Nc2ccccc2)c2ccccc2)c1 | x | -12 | 1 | 5 | 1 | 0
CC(=O)Nc1ccc(NC(=O)COC(=O)c2cc([N+](=O)[O-])ccc2N2CCOCC2)cc1 | x | 23* | 1 | -2 | 2 | 0
COc1ccc(/C=N/NC(=O)Nc2cccc3nsnc23)c(OC)c1 | 47 | 3 | -3 | 1 | 20 | 1
CCCCNC(=S)NNc1c(Cl)cc(Cl)cc1Cl | 82* | -2 | 0 | -2 | 2 | 0
Cc1cnc(NC(=O)Cc2ccc(Br)cc2)s1 | x | 3 | 0 | 4 | 0 | 0
CNC(=O)C[C@H]1C(=O)N(Cc2ccccc2)C[C@@H]1Cc1ccccc1 | x | x | x | 0 | x | 0
COCCNS(=O)(=O)c1ccc2c3c(cccc13)C(=O)N2C | 2 | 1 | 0 | -1 | 2 | 0
Cc1ccccc1-c1nc(CS(=O)CC(=O)NCCc2ccc(Cl)cc2)c(C)o1 (centres undefined) | x | 489* | -1 | 0 | -4 | 2
Cc1ccc(S(=O)(=O)N2CCC(=O)N(C(COCc3cccc(C(F)(F)F)c3)C(C)C)CC2)cc1 (centres undefined) | 24 | 0 | 3 | -3 | 3 | 0
COc1ccc(/C=N/n2cc(-c3ccc(OC)cc3)nc2N)cc1 | 70* | -8 | 6 | -2 | -2 | 2
O=C1c2ccccc2C(=O)N1N(c1ccccc1)c1ccccc1 | x | 16* | x | 1 | x | 0
C=CCN(CC=C)CCOc1cccc2ccccc12 | 76* | 12* | 2 | 0 | 1 | 0
